The values below come from ChEMBL document CHEMBL1772981, “Discovery of 2-arylbenzoxazoles as upregulators of utrophin production for the treatment of Duchenne muscular dystrophy” (J Med Chem, 2011).

For series [1], the species on record is Mus musculus. The series can be described thus: Activation of UTRN promoter in mouse H2K cells assessed as upregulation of UTRN production at 10 uM after 72 hrs by RT-PCR analysis. It is filed as functional. Put shortly:
(§1)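 H2K cells were seeded at 25000 per well, left 24 h, then dosed for 72 h in 1% DMSO final. Total RNA was extracted and reverse transcribed. qPCR used an amplicon spanning the UTRN exon 3–4 boundary, with β-actin as the endogenous control, and was quantified by ΔΔCT. Values are % UTRN relative to DMSO control (=100), with P value.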

Series [2] has as its system Mus musculus. In words: Tmax in CD1 mouse at 10 mg/kg, ip. It is filed as ADME, organism-based. More on the design: dose 10 mg/kg, route intraperitoneal. Particulars: in vivo. Put shortly: (§2)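 Male CD1 mice were dosed i.p. at 10 mg/kg in 95% PBS containing 0.1% Tween 20 and 5% DMSO. Plasma was sampled at 5–360 or 5–480 min. AUC is in μg.min/mL. Half-life was not calculated where the log concentration–time plot lacked a linear region of at least three points.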

The species named for series [3] is Mus musculus. In words: Activation of UTRN promoter in mouse H2K cells assessed as upregulation of UTRN production after 48 hrs by luciferase reporter linked assay. It is filed as functional, cell-based. Put shortly:
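H2K myoblasts stably carrying a utrophin (UTRN) promoter–luciferase reporter were plated 24 h before dosing and exposed to compound for 48 h. Luciferase was read by luminescence (Steady-Glo). The primary screen was at 10 μM and the secondary at six concentrations for EC50, both in triplicate. Non-EC50 values are % of the reference upregulator's maximum, given with the concentration at maximum.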

In series [4] the test system is Mus musculus. The series can be described thus: Cmax in CD1 mouse at 10 mg/kg, ip. It is filed as ADME, organism-based. Also on record: dose 10 mg/kg, route intraperitoneal. Particulars: in vivo. A digest of the protocol:
as §2

The nature of series [5]: Aqueous solubility of the compound by turbidimetry. It is filed as physicochemical. Particulars: buffer. Put shortly: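 Turbidimetric aqueous solubility, reported as the final test compound concentration.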
Series [6] deals with Mus musculus. The series can be described thus: AUC in CD1 mouse at 10 mg/kg, ip. It is filed as ADME, organism-based, Plasma. More on the design: dose 10 mg/kg, route intraperitoneal. The conditions noted are these: in vivo. A digest of the protocol:
as §2

For series [7], the system named is Mus musculus. The series can be described thus: Half life in CD1 mouse at 10 mg/kg, ip. Particulars: in vivo. More on the design: dose 10 mg/kg, route intraperitoneal. It is filed as ADME, organism-based. A digest of the protocol:
as §2

Series [8] can be described thus: Half life in mouse liver microsomes. It is filed as ADME, Microsome.
The species named for series [9] is Mus musculus. In words: Activation of UTRN promoter in mouse H2K cells assessed as upregulation of UTRN production at 3 uM after 72 hrs by RT-PCR analysis. It is filed as functional. Put shortly:
as §1

Series [10] is described as follows: Half life in human liver microsomes. It is filed as ADME, Microsome.
The nature of series [11]: AUC in CD1 mouse at 50 mg/kg, ip. More on the design: dose 50 mg/kg, route intraperitoneal. Particulars: plasma. It is filed as ADME, organism-based. Put shortly: (§3)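 Male CD1 mice were given 50 mg/kg i.p. in 95% PBS with 0.1% Tween 20 and 5% DMSO. Plasma was sampled at 0.08, 0.25, 0.5, 1, 2, 4, 8 and 24 h in three animals, and values are the mean in ng/mL.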
Series [12] in a line: Cmax in CD1 mouse at 50 mg/kg, ip. It is filed as ADME, organism-based. More on the design: dose 50 mg/kg, route intraperitoneal. Particulars: in vivo. Put shortly: as §3
A short description of series [13]: Tmax in CD1 mouse at 50 mg/kg, ip. It is filed as ADME, organism-based. Also on record: dose 50 mg/kg, route intraperitoneal. Particulars: in vivo. Put shortly:
as §3

In brackets after ≈: the same amount, converted by molar mass.

For `Cc1cc2nc(-c3ccc(N)cc3O)oc2cc1C`, the Activity in the series listed under Mus musculus [1] is reported as 144.8%. For the same molecule, the Tmax in the series on Mus musculus [2] is 5 min. Further, the EC50 in the series listed under Mus musculus [3] (Mus musculus, H2K, 48 h) was found to be 0.7 µM. Also, in the series with Mus musculus [4], the Cmax is 10.9 ng/mL. In series [5], this molecule showed a kinetic solubility of 1 µM (≈ 0.254 µg/mL). In the series on Mus musculus [6], the AUC was 10 ng·h/mL. Further, in the series on Mus musculus [7], the t1/2 turned out to be 40.9 min. For the same molecule, the half-life in [8] is 22 min.
On to `CC(C)C(=O)Nc1ccc2oc(-c3ccc(Cl)c(Cl)c3)nc2c1`, for which the EC50 in the series listed under Mus musculus [3] (Mus musculus, H2K, 48 h) was determined as 1.5 µM. Also, the Activity in the series listed under Mus musculus [9] was 128.2%.
For `CCS(=O)(=O)c1ccc2oc(-c3ccc(Cl)cc3)nc2c1`, the half-life came to 69 min in [10] and 30.6 min in series [8]. In addition, the time to peak (Tmax) in the series with Mus musculus [2] is 5 min. Further, in the series filed under Mus musculus [3] (Mus musculus, H2K, 48 h), the half-maximal effective concentration (EC50) came out at 5 µM. In the series on Mus musculus [4], this molecule yielded a Cmax of 5650 ng/mL. In series [5], this molecule displayed a solubility (kinetic) of 10 µM (≈ 3.22 µg/mL). The molecule further came in with an AUC with Mus musculus [6] of 9650 ng·h/mL. The molecule also had a t1/2 in the series with Mus musculus [7] of 131 min.
On to `CCS(=O)(=O)c1ccc2oc(-c3ccc4ccccc4c3)nc2c1` [EZUTROMID], for which the half-life stood at 105 min in [10] and 81.5 min in [8]. Further, the Activity in the series filed under Mus musculus [1] is 143%. The EC50 in the series filed under Mus musculus [3] (Mus musculus, H2K, 48 h) turned out to be 1.8 µM; in the series listed under Mus musculus [3] (h2k), 0.91 µM. The area under the curve (AUC) in [11] turned out to be 7000 ng·h/mL. Also, the highest level in series [12] (Cmax) was 1490 ng/mL. In addition, in series [5], the kinetic solubility stood at 3 µM (≈ 1.01 µg/mL). Also, the Tmax in series [13] was 15 min.
